Measurements from ChEMBL document CHEMBL4316612, “Synthesis of novel dihydrotriazine derivatives bearing 1,3-diaryl pyrazole moieties as potential antibacterial agents” (Bioorg Med Chem Lett, 2019).
≈ marks a conversion by molar mass, not a printed value.

Experiments:
Type in all cases: functional
[1] = system: Staphylococcus aureus; test: Antibacterial activity against quinolone-resistant Staphylococcus aureus CCARM 3519 after 24 hrs by microtiter ELISA; conditions: CCARM 3519, 24 h
How it was run: (§1)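 Broth microdilution MIC. Bacteria grown to mid-log phase in Mueller-Hinton broth, diluted 1000-fold, and inoculated at 10^5 CFU/mL. Compounds in DMSO (final ≤0.05%) were given as two-fold serial dilutions, final 64-0.25 µg/mL. Plates were incubated 24 h at 37 °C and growth read at 650 nm. MIC is the lowest concentration giving complete growth inhibition. Three independent experiments; oxacillin and norfloxacin served as positive controls.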

[2] = system: Escherichia coli; test: Antibacterial activity against Escherichia coli KCTC 1924 after 24 hrs by microtiter ELISA; conditions: KCTC 1924, 24 h
How it was run: (§2)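 Two-fold serial broth dilution in Mueller-Hinton broth, final 64-0.25 µg/mL; compounds in DMSO (final ≤0.05%). Mid-log cultures diluted 1000-fold, inoculum 10^5 CFU/mL; oxacillin and norfloxacin as positive controls. After 24 h at 37 °C, growth read at 650 nm on a microtiter ELISA reader; MIC = lowest level giving complete growth inhibition. Run three times.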

[3] = system: Streptococcus mutans; test: Antibacterial activity against Streptococcus mutans 3289 after 24 hrs by microtiter ELISA; conditions: Streptococcus mutans, 3289, 24 h; how it was run: as §2
[4] = system: Staphylococcus aureus; test: Antibacterial activity against methicillin-resistant Staphylococcus aureus CCARM 3506 after 24 hrs by microtiter ELISA; conditions: CCARM 3506, 24 h; how it was run: as §1
[5] = system: Candida albicans; test: Antifungal activity against Candida albicans 7535 after 24 hrs by microtiter ELISA; conditions: Candida albicans, 7535, 24 h; how it was run: as §2
[6] = system: Staphylococcus aureus; test: Antibacterial activity against Staphylococcus aureus RN4220 after 24 hrs by microtiter ELISA; conditions: RN4220, 24 h; how it was run: as §1
[7] = system: Staphylococcus aureus; test: Antibacterial activity against methicillin-resistant Staphylococcus aureus CCARM 3167 after 24 hrs by microtiter ELISA; conditions: CCARM 3167, 24 h; how it was run: as §1
[8] = system: Staphylococcus aureus; test: Antibacterial activity against quinolone-resistant Staphylococcus aureus CCARM 3505 after 24 hrs by microtiter ELISA; conditions: CCARM 3505, 24 h; how it was run: as §1

Row | Compound | MIC [1] | MIC [2] | MIC [3] | MIC [4] | MIC [5] | MIC [6] | MIC [7] | MIC [8]
1 | NC1=NC(c2cn(-c3ccc([N+](=O)[O-])cc3[N+](=O)[O-])nc2-c2ccc(Cl)cc2Cl)N=C(N2CCOCC2)N1 (configuration not stated) | 16 µg/mL (≈ 28.6 µM) | 8 µg/mL (≈ 14.3 µM) | 16 µg/mL (≈ 28.6 µM) | 8 µg/mL (≈ 14.3 µM) | 8 µg/mL (≈ 14.3 µM) | 16 µg/mL (≈ 28.6 µM) | 8 µg/mL (≈ 14.3 µM) | 8 µg/mL (≈ 14.3 µM)
2 | NC1=NC(c2cn(-c3ccc([N+](=O)[O-])cc3[N+](=O)[O-])nc2-c2ccccc2Cl)N=C(N2CCOCC2)N1 (configuration not stated) | 64 µg/mL (≈ 122 µM) | 64 µg/mL (≈ 122 µM) | 64 µg/mL (≈ 122 µM) | 32 µg/mL (≈ 60.8 µM) | 64 µg/mL (≈ 122 µM) | 32 µg/mL (≈ 60.8 µM) | 32 µg/mL (≈ 60.8 µM) | 32 µg/mL (≈ 60.8 µM)
3 | Cc1ccc(-c2nn(-c3ccccc3)cc2C2N=C(N)NC(N(C)C)=N2)cc1 (configuration not stated) | 64 µg/mL (≈ 171 µM) | 32 µg/mL (≈ 85.7 µM) | 64 µg/mL (≈ 171 µM) | 32 µg/mL (≈ 85.7 µM) | 32 µg/mL (≈ 85.7 µM) | 32 µg/mL (≈ 85.7 µM) | 16 µg/mL (≈ 42.8 µM) | 64 µg/mL (≈ 171 µM)
4 | NC1=NC(c2cn(-c3ccc([N+](=O)[O-])cc3[N+](=O)[O-])nc2-c2ccccc2[N+](=O)[O-])N=C(N2CCOCC2)N1 (configuration not stated) | > 64 µg/mL | > 64 µg/mL | > 64 µg/mL | > 64 µg/mL | > 64 µg/mL | > 64 µg/mL | > 64 µg/mL | > 64 µg/mL
5 | NC1=NC(c2cn(-c3ccccc3)nc2-c2ccc(Cl)cc2)N=C(N2CCOCC2)N1 (configuration not stated) | 16 µg/mL (≈ 36.7 µM) | 16 µg/mL (≈ 36.7 µM) | 32 µg/mL (≈ 73.4 µM) | 16 µg/mL (≈ 36.7 µM) | 16 µg/mL (≈ 36.7 µM) | 16 µg/mL (≈ 36.7 µM) | 16 µg/mL (≈ 36.7 µM) | 16 µg/mL (≈ 36.7 µM)
6 | CN(C)C1=NC(c2cn(-c3ccc([N+](=O)[O-])cc3[N+](=O)[O-])nc2-c2ccccc2Cl)N=C(N)N1 (configuration not stated) | 64 µg/mL (≈ 132 µM) | 32 µg/mL (≈ 66.1 µM) | 64 µg/mL (≈ 132 µM) | 64 µg/mL (≈ 132 µM) | 64 µg/mL (≈ 132 µM) | 32 µg/mL (≈ 66.1 µM) | 32 µg/mL (≈ 66.1 µM) | 32 µg/mL (≈ 66.1 µM)
7 | CN(C)C1=NC(c2cn(-c3ccc([N+](=O)[O-])cc3[N+](=O)[O-])nc2-c2ccc(F)cc2)N=C(N)N1 (configuration not stated) | 64 µg/mL (≈ 137 µM) | 32 µg/mL (≈ 68.5 µM) | 32 µg/mL (≈ 68.5 µM) | 32 µg/mL (≈ 68.5 µM) | 32 µg/mL (≈ 68.5 µM) | 32 µg/mL (≈ 68.5 µM) | 32 µg/mL (≈ 68.5 µM) | 64 µg/mL (≈ 137 µM)
8 | NC1=NC(c2cn(-c3ccc([N+](=O)[O-])cc3[N+](=O)[O-])nc2-c2ccc(Br)cc2)N=C(N2CCOCC2)N1 (configuration not stated) | 8 µg/mL (≈ 14 µM) | 8 µg/mL (≈ 14 µM) | 16 µg/mL (≈ 28.1 µM) | 4 µg/mL (≈ 7.01 µM) | 8 µg/mL (≈ 14 µM) | 8 µg/mL (≈ 14 µM) | 8 µg/mL (≈ 14 µM) | 8 µg/mL (≈ 14 µM)
9 | NC1=NC(c2cn(-c3ccccc3)nc2-c2cccc(Cl)c2)N=C(N2CCOCC2)N1 (configuration not stated) | 16 µg/mL (≈ 36.7 µM) | 16 µg/mL (≈ 36.7 µM) | 32 µg/mL (≈ 73.4 µM) | 16 µg/mL (≈ 36.7 µM) | 16 µg/mL (≈ 36.7 µM) | 16 µg/mL (≈ 36.7 µM) | 16 µg/mL (≈ 36.7 µM) | 16 µg/mL (≈ 36.7 µM)
10 | COc1c(N2CCNC(C)C2)c(F)cc2c(=O)c(C(=O)O)cn(C3CC3)c12 (configuration not stated) [GATIFLOXACIN] | 4 µg/mL (≈ 10.7 µM) | 2 µg/mL (≈ 5.33 µM) | 0.25 µg/mL (≈ 0.666 µM) | 2 µg/mL (≈ 5.33 µM) | – | 0.25 µg/mL (≈ 0.666 µM) | 2 µg/mL (≈ 5.33 µM) | 8 µg/mL (≈ 21.3 µM)
11 | CCC(C)n1ncn(-c2ccc(N3CCN(c4ccc(OCC5COC(Cn6cncn6)(c6ccc(Cl)cc6Cl)O5)cc4)CC3)cc2)c1=O (configuration not stated) [ITRACONAZOLE] | – | – | – | – | 0.6 µg/mL (≈ 0.85 µM) | – | – | –
12 | Cc1onc(-c2ccccc2)c1C(=O)N[C@@H]1C(=O)N2[C@@H]1SC(C)(C)[C@@H]2C(=O)O [OXACILLIN] | 1 µg/mL (≈ 2.49 µM) | – | – | > 64 µg/mL | – | – | > 64 µg/mL | 1 µg/mL (≈ 2.49 µM)
13 | CN(C)C1=NC(c2cn(-c3ccc([N+](=O)[O-])cc3[N+](=O)[O-])nc2-c2ccccc2)N=C(N)N1 (configuration not stated) | 64 µg/mL (≈ 142 µM) | 32 µg/mL (≈ 71.2 µM) | 64 µg/mL (≈ 142 µM) | 64 µg/mL (≈ 142 µM) | 32 µg/mL (≈ 71.2 µM) | 32 µg/mL (≈ 71.2 µM) | 32 µg/mL (≈ 71.2 µM) | 32 µg/mL (≈ 71.2 µM)
14 | CCn1cc(C(=O)O)c(=O)c2cc(F)c(N3CCNCC3)cc21 [NORFLOXACIN] | > 64 µg/mL | – | – | 4 µg/mL (≈ 12.5 µM) | – | – | 8 µg/mL (≈ 25.1 µM) | > 64 µg/mL
15 | Cc1ccc(-c2nn(-c3ccccc3)cc2C2N=C(N)NC(N3CCOCC3)=N2)cc1 (configuration not stated) | 64 µg/mL (≈ 154 µM) | 64 µg/mL (≈ 154 µM) | 64 µg/mL (≈ 154 µM) | 32 µg/mL (≈ 77 µM) | 64 µg/mL (≈ 154 µM) | 64 µg/mL (≈ 154 µM) | 32 µg/mL (≈ 77 µM) | 64 µg/mL (≈ 154 µM)
16 | CN(C)C1=NC(c2cn(-c3ccccc3)nc2-c2ccc(Cl)cc2)N=C(N)N1 (configuration not stated) | 16 µg/mL (≈ 40.6 µM) | 8 µg/mL (≈ 20.3 µM) | 32 µg/mL (≈ 81.2 µM) | 8 µg/mL (≈ 20.3 µM) | 8 µg/mL (≈ 20.3 µM) | 8 µg/mL (≈ 20.3 µM) | 16 µg/mL (≈ 40.6 µM) | 16 µg/mL (≈ 40.6 µM)
17 | CN(C)C1=NC(c2cn(-c3ccc([N+](=O)[O-])cc3[N+](=O)[O-])nc2-c2ccc(Br)cc2)N=C(N)N1 (configuration not stated) | 8 µg/mL (≈ 15.1 µM) | 8 µg/mL (≈ 15.1 µM) | 16 µg/mL (≈ 30.3 µM) | 4 µg/mL (≈ 7.57 µM) | 8 µg/mL (≈ 15.1 µM) | 8 µg/mL (≈ 15.1 µM) | 8 µg/mL (≈ 15.1 µM) | 4 µg/mL (≈ 7.57 µM)
18 | Cc1ccc(-c2nn(-c3ccc([N+](=O)[O-])cc3[N+](=O)[O-])cc2C2N=C(N)NC(N(C)C)=N2)cc1 (configuration not stated) | 16 µg/mL (≈ 34.5 µM) | 16 µg/mL (≈ 34.5 µM) | 16 µg/mL (≈ 34.5 µM) | 8 µg/mL (≈ 17.3 µM) | 64 µg/mL (≈ 138 µM) | 16 µg/mL (≈ 34.5 µM) | 8 µg/mL (≈ 17.3 µM) | 8 µg/mL (≈ 17.3 µM)
19 | NC1=NC(c2cn(-c3ccc([N+](=O)[O-])cc3[N+](=O)[O-])nc2-c2ccccc2F)N=C(N2CCOCC2)N1 (configuration not stated) | 64 µg/mL (≈ 126 µM) | 64 µg/mL (≈ 126 µM) | > 64 µg/mL | 32 µg/mL (≈ 62.8 µM) | 64 µg/mL (≈ 126 µM) | 64 µg/mL (≈ 126 µM) | 64 µg/mL (≈ 126 µM) | 64 µg/mL (≈ 126 µM)
20 | COc1cccc(-c2nn(-c3ccc([N+](=O)[O-])cc3[N+](=O)[O-])cc2C2N=C(N)NC(N(C)C)=N2)c1 (configuration not stated) | 64 µg/mL (≈ 133 µM) | 32 µg/mL (≈ 66.7 µM) | 64 µg/mL (≈ 133 µM) | 32 µg/mL (≈ 66.7 µM) | 32 µg/mL (≈ 66.7 µM) | 32 µg/mL (≈ 66.7 µM) | 32 µg/mL (≈ 66.7 µM) | 64 µg/mL (≈ 133 µM)
21 | OC(Cn1cncn1)(Cn1cncn1)c1ccc(F)cc1F [FLUCONAZOLE] | – | – | – | – | 1 µg/mL (≈ 3.27 µM) | – | – | –
22 | COc1c(N2C[C@@H]3CCCN[C@@H]3C2)c(F)cc2c(=O)c(C(=O)O)cn(C3CC3)c12 [MOXIFLOXACIN] | 4 µg/mL (≈ 9.96 µM) | – | 0.25 µg/mL (≈ 0.623 µM) | – | – | 0.25 µg/mL (≈ 0.623 µM) | – | –
23 | CN(C)C1=NC(c2cn(-c3ccccc3)nc2-c2ccccc2)N=C(N)N1 (configuration not stated) | 64 µg/mL (≈ 178 µM) | 64 µg/mL (≈ 178 µM) | > 64 µg/mL | 32 µg/mL (≈ 89 µM) | > 64 µg/mL | 32 µg/mL (≈ 89 µM) | 32 µg/mL (≈ 89 µM) | 32 µg/mL (≈ 89 µM)
24 | NC1=NC(c2cn(-c3ccccc3)nc2-c2ccc(Br)cc2)N=C(N2CCOCC2)N1 (configuration not stated) | 8 µg/mL (≈ 16.7 µM) | 16 µg/mL (≈ 33.3 µM) | 32 µg/mL (≈ 66.6 µM) | 4 µg/mL (≈ 8.33 µM) | 16 µg/mL (≈ 33.3 µM) | 8 µg/mL (≈ 16.7 µM) | 8 µg/mL (≈ 16.7 µM) | 16 µg/mL (≈ 33.3 µM)
25 | CN(C)C1=NC(c2cn(-c3ccccc3)nc2-c2ccc(Br)cc2)N=C(N)N1 (configuration not stated) | 16 µg/mL (≈ 36.5 µM) | 8 µg/mL (≈ 18.3 µM) | 16 µg/mL (≈ 36.5 µM) | 4 µg/mL (≈ 9.13 µM) | 8 µg/mL (≈ 18.3 µM) | 8 µg/mL (≈ 18.3 µM) | 4 µg/mL (≈ 9.13 µM) | 16 µg/mL (≈ 36.5 µM)
